Experiment [1] relates to Rattus norvegicus. Nature of the experiment: Antidiabetic activity in Wistar albino rat assessed as reduction of fasting blood glucose level administered qd for 9 days by oral glucose tolerance test (RVb = 83.33 +/- 1.54 mg/dl). The format is functional.
For experiment [2], the system named is Rattus norvegicus. Nature of the experiment: Antidiabetic activity in Wistar albino rat assessed as reduction of blood glucose level administered qd for 9 days measured after 30 mins last post dose by oral glucose tolerance test (RVb = 183.2 +/- 3.68 mg/dl). The format is functional.
Experiment [3] concerns Rattus norvegicus. Description: Antidiabetic activity in Wistar albino rat assessed as reduction of blood glucose level administered qd for 9 days measured after 90 mins last post dose by oral glucose tolerance test (RVb = 135.7 +/- 2.9 mg/dl). In kind it is functional.
The test system of another experiment is Nucleic Acid. Description: Induction of Escherichia coli DNA cleavage at 25 mg after 2 hrs using ethidium bromide staining by agarose gel electrophoresis methos. In kind it is nucleic-acid assay. In outline: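 Genomic DNA came from E. coli grown 24 h at 37 °C in nutrient broth. It was extracted by SDS/EDTA lysis, phenol then chloroform–isoamyl alcohol, and ethanol precipitation, and dissolved in TAE. Samples were incubated with the DNA 2 h at 37 °C, mixed 1:1 with bromophenol blue, and run on agarose in TAE at 50 V alongside a DNA marker. Gels were ethidium bromide stained 10–15 min and cleavage judged visually.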

Experiment [4] relates to Rattus norvegicus. Description: Antidiabetic activity in Wistar albino rat assessed as reduction of blood glucose level administered qd for 9 days by glucose oxidation method (RVb = […] +/- […] mg/dl). The format is functional.
The test system of experiment [5] is Rattus norvegicus. Description: Anticonvulsant activity in Wistar albino rat assessed as time spent on stupor phase at 85 mg/kg by MES test (RVb = 218.33 +/- 5.80 sec). In kind it is functional. The essentials: (§1)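 Maximal electroshock (MES) convulsion model in rats. Duration in seconds of the flexion, extensor, clonus and stupor phases was recorded, along with recovery or death. The vehicle control was 1% w/w gum acacia and phenytoin was the reference. Data are mean ± SEM, with P < 0.05 taken as significant.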

The subject of experiment [6] is Rattus norvegicus. Nature of the experiment: Anticonvulsant activity in Wistar albino rat assessed as time spent on tonic extensor phase at 85 mg/kg by MES test (RVb = 11 +/- 0.57 sec). The format is functional. The essentials:
as §1

The test system of experiment [7] is Rattus norvegicus. Description: Anticonvulsant activity in Wistar albino rat assessed as time spent on tonic flexion phase at 85 mg/kg by MES test (RVb = 3.12 +/- 0.31 sec). In kind it is functional. The essentials:
as §1

Experiment [8] concerns Rattus norvegicus. Description: Anticonvulsant activity in Wistar albino rat assessed as time spent on clonic convulsions phase at 85 mg/kg by MES test (RVb = 16.80 +/- 2.50 sec). In kind it is functional. The essentials:
as §1

Experiment [9] deals with Rattus norvegicus. Description: Anticonvulsant activity in Wistar albino rat assessed as time spent on tonic flexion phase at 75 mg/kg by MES test (RVb = 3.12 +/- 0.31 sec). In kind it is functional. In outline: as §1
In experiment [10] the test system is Rattus norvegicus. Nature of the experiment: Anticonvulsant activity in Wistar albino rat assessed as time spent on stupor phase at 75 mg/kg by MES test (RVb = 218.33 +/- 5.80 sec). In kind it is functional. In outline: as §1
Experiment [11] relates to Rattus norvegicus. Nature of the experiment: Anticonvulsant activity in Wistar albino rat assessed as time spent on clonic convulsions phase at 75 mg/kg by MES test (RVb = 16.80 +/-2.50 sec). The format is functional. The essentials: as §1
Experiment [12] concerns Rattus norvegicus. Description: Anticonvulsant activity in Wistar albino rat assessed as time spent on tonic extensor phase at 75 mg/kg by MES test (RVb = 11 +/- 0.57 sec). In kind it is functional. In outline:
as §1

The test system of experiment [13] is Rattus norvegicus. Description: Anticonvulsant activity in Wistar albino rat assessed as time spent on tonic flexion phase at 70 mg/kg by MES test (RVb = 3.12 +/- 0.31 sec). In kind it is functional. The essentials: as §1
Experiment [14] relates to Rattus norvegicus. Description: Anticonvulsant activity in Wistar albino rat assessed as time spent on stupor phase at 70 mg/kg by MES test (RVb = 218.33 +/- 5.80 sec). In kind it is functional. The essentials:
as §1

Experiment [15] has as its system Rattus norvegicus. Nature of the experiment: Anticonvulsant activity in Wistar albino rat assessed as time spent on clonic convulsions phase at 70 mg/kg by MES test (RVb = 16.80 +/- 2.50 sec). The format is functional. The essentials: as §1
For experiment [16], the system named is Rattus norvegicus. Description: Anticonvulsant activity in Wistar albino rat assessed as time spent on tonic extensor phase at 70 mg/kg by MES test (RVb = 11 +/- 0.57 sec). In kind it is functional. In outline:
as §1

For experiment [17], the system named is Rattus norvegicus. Nature of the experiment: Anticonvulsant activity in Wistar albino rat assessed as time spent on stupor phase at 65 mg/kg by MES test (RVb = 218.33 +/- 5.80 sec). In kind it is functional. The essentials:
as §1

Experiment [18] has as its system Rattus norvegicus. Description: Anticonvulsant activity in Wistar albino rat assessed as time spent on clonic convulsions phase at 65 mg/kg by MES test (RVb = 16.80 +/- 2.50 sec). The format is functional. In outline: as §1
In experiment [19] the test system is Rattus norvegicus. Description: Anticonvulsant activity in Wistar albino rat assessed as time spent on tonic flexion phase at 65 mg/kg by MES test (RVb = 3.12 +/- 0.31 sec). The format is functional. The essentials: as §1
Experiment [20] deals with Rattus norvegicus. Description: Anticonvulsant activity in Wistar albino rat assessed as time spent on tonic extensor phase at 65 mg/kg by MES test (RVb = 11 +/- 0.57 sec). In kind it is functional. In outline: as §1
In experiment [21] the test system is Rattus norvegicus. Nature of the experiment: Anticonvulsant activity in Wistar albino rat assessed as time spent on tonic flexion phase at 20 mg/kg by MES test (RVb = 3.12 +/- 0.31 sec). The format is functional. In outline: as §1
Experiment [22] concerns Rattus norvegicus. Description: Anticonvulsant activity in Wistar albino rat assessed as time spent on clonic convulsions phase at 20 mg/kg by MES test (RVb = 16.80 +/- 2.50 sec). In kind it is functional. The essentials: as §1
In experiment [23] the test system is Rattus norvegicus. Nature of the experiment: Anticonvulsant activity in Wistar albino rat assessed as time spent on stupor phase at 20 mg/kg by MES test (RVb = 218.33 +/- 5.80 sec). The format is functional. In outline: as §1
Experiment [24] has as its system Rattus norvegicus. Description: Anticonvulsant activity in Wistar albino rat assessed as time spent on tonic extensor phase at 20 mg/kg by MES test (RVb = 11 +/- 0.57 sec). The format is functional. In outline: as §1

Each structure is given as a SMILES string. Active and inactive are the calls of the source. The rule behind the calls is not given here.

`Oc1ccc(-c2nnc(CSc3nc4ccccc4[nH]3)o2)cc1`: the Activity was 80.83 mg/dL with Rattus norvegicus [1], 167.5 mg/dL in the experiment on Rattus norvegicus [2], 125 mg/dL in the experiment with Rattus norvegicus [3] and 166.2 mg/dL in the experiment with Rattus norvegicus [4]. In addition, in the experiment on Nucleic Acid, the result was inactive.

`O=C(CSc1nc2ccccc2[nH]1)NN1C(=O)CSC1c1ccccc1O` (centres undefined): the Time in the experiment on Rattus norvegicus [5] is listed as 209.3 s; in the experiment with Rattus norvegicus [6], 4.33 s; in the experiment with Rattus norvegicus [7], 3.14 s; in the experiment with Rattus norvegicus [8], 15.62 s. The outcome with Nucleic Acid was Active.

Regarding `c1ccc(-c2nnc(CSc3nc4ccccc4[nH]3)o2)cc1`, the Activity in the experiment with Rattus norvegicus [1] is 76.33 mg/dL; with Rattus norvegicus [2] it was 180.2 mg/dL; in the experiment with Rattus norvegicus [3], 107.7 mg/dL; in the experiment on Rattus norvegicus [4], 337.2 mg/dL. In the experiment with Nucleic Acid, the result was inactive.

In the case of `O=C(CSc1nc2ccccc2[nH]1)NN1C(=O)CSC1c1ccc(Cl)cc1` (centres undefined), the Time with Rattus norvegicus [9] was found to be 4.56 s; with Rattus norvegicus [10] it was 215.5 s; with Rattus norvegicus [11] it was 1.36 s; in the experiment with Rattus norvegicus [12], 12.1 s.

For `O=C(CSc1nc2ccccc2[nH]1)NN1C(=O)CSC1c1ccc(O)cc1` (centres undefined), the Time is 3.96 s with Rattus norvegicus [13], 202.1 s in the experiment with Rattus norvegicus [14], 1.02 s in the experiment with Rattus norvegicus [15] and 3.73 s in the experiment on Rattus norvegicus [16]. The outcome with Nucleic Acid was Active.

Consider `O=[N+]([O-])c1ccc(-c2nnc(CSc3nc4ccccc4[nH]3)o2)c(Cl)c1`, for which the Activity was 77.17 mg/dL in the experiment on Rattus norvegicus [1], 155.3 mg/dL with Rattus norvegicus [2], 121.7 mg/dL with Rattus norvegicus [3] and 187.7 mg/dL in the experiment on Rattus norvegicus [4].

Take `O=C(CSc1nc2ccccc2[nH]1)NN1C(=O)CSC1c1ccco1` (centres undefined): the Time with Rattus norvegicus [17] is 208.6 s; in the experiment on Rattus norvegicus [18], 1 s; with Rattus norvegicus [19] it was 4.2 s; with Rattus norvegicus [20], 5.3 s.

For `O=C1NC(=O)C(c2ccccc2)(c2ccccc2)N1` [PHENYTOIN], the Time with Rattus norvegicus [21] came out at 2.87 s; with Rattus norvegicus [22] it was 4.9 s; with Rattus norvegicus [23] it was 158.6 s; with Rattus norvegicus [24] it was 0 s.

Regarding `Oc1cc(-c2nnc(CSc3nc4ccccc4[nH]3)o2)cc(O)c1O`, the Activity in the experiment with Rattus norvegicus [1] came out at 73.33 mg/dL; in the experiment on Rattus norvegicus [2], 174.2 mg/dL; with Rattus norvegicus [3] it was 110 mg/dL; with Rattus norvegicus [4], 386.4 mg/dL.

Consider `Clc1ccc(-c2nnc(CSc3nc4ccccc4[nH]3)o2)cc1`, for which the Activity in the experiment on Rattus norvegicus [1] is 74.83 mg/dL; in the experiment on Rattus norvegicus [2], 173.2 mg/dL; in the experiment on Rattus norvegicus [3] it was 120 mg/dL; with Rattus norvegicus [4], 386.7 mg/dL.

Values taken from ChEMBL document CHEMBL1157848, “Derivatives of benzimidazole pharmacophore: synthesis, anticonvulsant, antidiabetic and DNA cleavage studies” (2010).
